Results on 37 sequences are retold here after the array DNA melting data of Ke et al. (doi:10.1101/2024.01.08.574731).

Data set [1] can be described thus: folding enthalpy; higher = less favourable; fluorescence melt of hairpins on a sequencing array, two-state fit. The conditions noted are these: sodium 0.088 M. The gist of the method:
(§1)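 Cy3 signals were normalised both to pre-quench Cy3 and to control constructs. They came from library hairpins carrying annealed Cy3 and quencher oligos on a sequenced MiSeq flow cell, imaged in 50 mM Na-HEPES pH 8.0, 25 mM NaCl, in 2.5 °C steps up to 60 °C. Bootstrapped two-state fits gave melting temperature and folding enthalpy, and four replicates were combined by inverse variance. Fitted temperatures were then raised by 9.35 °C to match UV melts.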

Data set [2] in a line: melting temperature; fluorescence melt of hairpins on a sequencing array, two-state fit, raised by 9.35 °C to match UV melts. To be noted: sodium 0.088 M. The gist of the method:
as §1

For GTGAGGGGAAACCCTTGC (..((((....))))..), the folding enthalpy in data set [1] was -16.4 kcal/mol. The Tm in data set [2] came out at 38.7 °C.
On the same counts, the results for GGTGGTCGAAAGACAACC (((.(((....))).))) are -39.2 kcal/mol and 55.6 °C.
In the case of GTGTTCGGAAACGGATAC ((.(.((....)).).)), the folding enthalpy in data set [1] was -25.8 kcal/mol. Also, the Tm in data set [2] is 33.6 °C.
As for GCAGTTTCGAAAGAATGC (((..(((....)))))), the folding enthalpy in data set [1] was -12.5 kcal/mol. For the same sequence, the Tm in data set [2] was determined as 25.8 °C.
On to GATTACGGAAACGTAACC (.(((((....))))).), for which the folding enthalpy in data set [1] was -16.6 kcal/mol. In addition, in data set [2], the Tm was 33.8 °C.
Consider GCCCTGCGAAAGCACCGC ((..(((....)))..)), for which the folding enthalpy in data set [1] was -7.84 kcal/mol. In addition, the Tm in data set [2] stood at 32.4 °C.
As to GGGGACGGAAACGTCCTC (.(((((....))))).), the folding enthalpy in data set [1] was -13.7 kcal/mol. For the same sequence, the Tm in data set [2] was determined as 58.7 °C.
For GTATCCGAAAGGAGTTAC ((((((....)))..))), the folding enthalpy in data set [1] was -14.9 kcal/mol. In addition, the Tm in data set [2] came out at 25.3 °C.
As for GAGATCACGAAAGTGCTC (((..(((....)))))), in data set [1], the folding enthalpy was -12.1 kcal/mol. In addition, the Tm in data set [2] amounted to 29.9 °C.
With GATCATAGGATGATC ((((((...)))))), the folding enthalpy in data set [1] was -30.8 kcal/mol. Moreover, in data set [2], the Tm is 48.3 °C.
As to GATCTACAATAGATC ((((((...)))))), the folding enthalpy in data set [1] is -18.8 kcal/mol. The Tm in data set [2] is 36.7 °C.
As for GATCCCGTCTGGGATC ((((((....)))))), the folding enthalpy in data set [1] was -39.2 kcal/mol. In addition, in data set [2], the Tm was 65.5 °C.
Turning to GGATCCGGAAACGGGTTC (.(.(((....))).).), the folding enthalpy in data set [1] was -16.8 kcal/mol. Besides, the Tm in data set [2] was 38 °C.
On to GTCAACGAAAGTTTTGAC ((((((....)))..))), for which the folding enthalpy in data set [1] is -17.4 kcal/mol. For the same sequence, the Tm in data set [2] was 32.8 °C.
With GACGGCGAAAGCCGGTC ((((((....))).))), in data set [1], the folding enthalpy was -11.6 kcal/mol. Also, in data set [2], the Tm is 64 °C.
On to GCGGGGCGAAAGCATCGC (((..((....))..))), for which, in data set [1], the folding enthalpy is -33.1 kcal/mol. The Tm in data set [2] was 65.2 °C.
In the case of GCAAGGCGAAAGCCCAGC ((..(((....)))..)), the folding enthalpy in data set [1] was -13.1 kcal/mol. Moreover, the Tm in data set [2] came to 45.9 °C.
On the same counts, the results for GTCTCTCGAAAGAGCGAC (((.(((....))).))) are -25.6 kcal/mol and 46.3 °C.
GATCAGGTATCTGATC ((((((....)))))): the folding enthalpy in data set [1] was -40.8 kcal/mol. The Tm in data set [2] amounted to 57.5 °C.
Regarding GGTTACGAAAGTACTACC ((((((....)))..))), in data set [1], the folding enthalpy was -23.2 kcal/mol. For the same sequence, in data set [2], the Tm turned out to be 28.4 °C.
Turning to GGTCGTGGAAACGTGACC ((((..(....)..)))), in data set [1], the folding enthalpy was -20.4 kcal/mol. The Tm in data set [2] amounted to 46.5 °C.
As to GGAACCGAAAGGTGCTCC ((((((....)))..))), in data set [1], the folding enthalpy was -12.5 kcal/mol. The Tm in data set [2] came to 38.8 °C.
Regarding GATCTACTTTTAGATC ((((((....)))))), the folding enthalpy in data set [1] was -33.1 kcal/mol. Also, the Tm in data set [2] amounted to 39.8 °C.
As for GATCTCCCGAGAGATC ((((((....)))))), the folding enthalpy in data set [1] is -38.6 kcal/mol. Besides, the Tm in data set [2] worked out at 52.7 °C.
As for GCAAGCGAAAGCTATGC ((((((....))).))), the folding enthalpy in data set [1] is -23 kcal/mol. The Tm in data set [2] came out at 51.2 °C.
The corresponding values for GGGGCCTCGAAAGAGCCC (((..(((....)))))) are -23.8 kcal/mol and 56.8 °C.
With CGTATCGGAAACGAGACG (((.(((....))).))), in data set [1], the folding enthalpy is -35.2 kcal/mol. Moreover, the Tm in data set [2] stood at 53.3 °C.
The corresponding values for GCCACGCGAAAGCATGGC ((((.((....)).)))) are -32.9 kcal/mol and 66.8 °C.
For the sequence GTCATCCCGAAAGGGGAC (((..(((....)))))), in data set [1], the folding enthalpy is -14.1 kcal/mol. The Tm in data set [2] amounted to 37.8 °C.
The corresponding values for GGTAGGCGAAAGCCGACC (((.(((....))).))) are -18.6 kcal/mol and 65.4 °C.
Consider GATCTCAGTGAGATC ((((((...)))))), for which, in data set [1], the folding enthalpy was -31.9 kcal/mol. Moreover, in data set [2], the Tm was 53.1 °C.
In the case of GGGTCTCGAAAGAGCCCC (((.(((....))).))), the folding enthalpy in data set [1] was -37.9 kcal/mol. The Tm in data set [2] worked out at 57.4 °C.
Turning to GCTCTCGAAAGAGACAGC ((((((....)))..))), in data set [1], the folding enthalpy was -17.8 kcal/mol. Further, in data set [2], the Tm worked out at 35.9 °C.
GATCGTCCCACGATC ((((((...)))))): the folding enthalpy in data set [1] is -38.5 kcal/mol. The Tm in data set [2] was determined as 57.6 °C.
Take GTCCCACGAAAGTGAGAC (((.(((....))).))): in data set [1], the folding enthalpy is -30.2 kcal/mol. In data set [2], the Tm is 49.4 °C.
On the same counts, the results for GCCAGCCCGAAAGGGGGC (((..(((....)))))) are -14.7 kcal/mol and 55.3 °C.
Turning to GGAATTGGAAACAGTTCC ((((.((....)).)))), the folding enthalpy in data set [1] is -27.3 kcal/mol. Besides, the Tm in data set [2] was 42.9 °C.
